Screening results as filed in PubChem.
This is a sample that favours compounds with a hit; in the whole collection about 1.7% have one here.
TPT1 inh: C. albicans TPT1 enzyme inhibition; recombinant caTPT1, FP RNA substrate dephosphorylation; inhibition, % at 5 µM; actives 0.81% (n = 300,000);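 active = inhibition above the mean of all tested compounds plus 3 SD, set per screening campaign, cut at about 24% in these data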
CSN inh: inhibitors of human CSN-mediated cullin deneddylation; Q92905; Purified CSN, SCF-Nedd8-OG deneddylation, fluorescence polarization; inhibition, % at 12.5 µM; actives 0.38% (n = 360,000); AID 651999;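 active = pattern-corrected inhibition above about 35%, with an unprinted fluorescence ratio check between 0.5 and 1.5, limit read from the data, passing the limit was not always enough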
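Assay system: purified human Csn5 enzyme expressed in HEK293T cells; Input: 0.24 nM Csn5 enzyme, final concentration; Reagent: 10 nM SCFSkp2-Nedd8OG; Compound dosing: 12.5 µM single point; Times: reaction 90 min, room temperature; Technique: fluorescence polarization readout.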
HNF4A DNA FP: change in binding of human HNF4 alpha to DNA; activity change, % at 10 µM; HNF4a-FITC DNA binding, fluorescence polarization, 1 h; actives 0.3% (n = 360,000); in the data active = activity change above about 30%, passing the limit was not always enough
Target sequence (P41235 whole entry, looked up): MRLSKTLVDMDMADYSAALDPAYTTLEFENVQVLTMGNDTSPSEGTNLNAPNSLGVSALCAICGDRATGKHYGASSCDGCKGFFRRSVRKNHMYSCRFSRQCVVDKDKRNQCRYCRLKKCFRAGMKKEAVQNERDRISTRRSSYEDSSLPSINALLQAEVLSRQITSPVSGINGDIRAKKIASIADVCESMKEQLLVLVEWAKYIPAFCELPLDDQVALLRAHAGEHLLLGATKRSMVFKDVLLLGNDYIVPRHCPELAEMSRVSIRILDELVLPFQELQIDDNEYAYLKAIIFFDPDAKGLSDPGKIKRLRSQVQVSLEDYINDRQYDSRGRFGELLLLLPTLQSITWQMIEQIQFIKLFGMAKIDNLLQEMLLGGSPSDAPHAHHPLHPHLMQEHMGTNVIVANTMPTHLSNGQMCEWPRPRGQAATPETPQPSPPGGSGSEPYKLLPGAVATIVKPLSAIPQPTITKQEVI
Rev-erbA mod: Rev-erb alpha (human) modulation; P20393; Rev-erbα–FITC-DNA binding, fluorescence polarization, 90 min; actives 0.79% (n = 370,000); activity, % at 10 µM;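 active = activity above about 14%, limit read from the data; passing the limit was not always enough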
Rev-erbA confirm: Rev-erb alpha (human) modulation, hit confirmation. shares compounds with Rev-erbA mod. Rev-erb alpha FITC-DNA binding, fluorescence polarization, 90 min. activation, % at 25 µM. actives 61% (n = 3,000);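 active = activation at or above a set limit, or at least 3 SD above the negative control mean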
RORg DNA counter: RORgamma DNA-binding activity, dose-response counter-screen. shares compounds with Rev-erbA mod. purified RORgamma protein-FITC-DNA binding, fluorescence polarization. IC50, µM. actives 8% (n = 910);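 active = Compounds whose fitted half-maximal concentration for disrupting protein-DNA binding is below 10 micromolar; the record names Rev-erb in its text, so the target is in doubt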
Of the large screens only hits and unclear results are named; the others gave an inactive call (follow-up assays come after a bar, where shown).

CC(=O)c1cnc2c(-c3cccc(Br)c3)cnn2c1C	Rev-erbA mod 30 | Rev-erbA confirm 34 | RORg DNA counter inactive
COc1ccc(-c2c(C)sc(NC(=O)c3ccnn3C)c2C#N)cc1	Rev-erbA mod 47.0 | Rev-erbA confirm 26.8
COc1ccc(/C=C2\SC(=O)N(CCC(=O)Nc3ccccc3)C2=O)cc1OC	Rev-erbA mod 32 | Rev-erbA confirm 34 | RORg DNA counter inactive
c1ccc(-c2nc3ccccc3c3nc4ccccc4n23)cc1	Rev-erbA mod 22 | Rev-erbA confirm inactive
Cn1c(=O)c(Nc2ccc(Cl)cc2)c2c3c(cccc31)C(=O)c1ccccc1-2	Rev-erbA mod 24.2 (no result: CSN inh, HNF4A DNA FP) | Rev-erbA confirm inactive
O=C(Nc1nccs1)c1ccc(N2C(=O)[C@@H]3[C@H](C2=O)[C@H]2C=C[C@@H]3C2)cc1	none
O=C(CCCN1C(=O)/C(=C/c2cccs2)SC1=S)Nc1ccccn1	none
CCC(=O)c1cn(CC(=O)Nc2ccccc2Cl)c2ccccc12	Rev-erbA mod 79.8 | Rev-erbA confirm 44.0 | RORg DNA counter inactive
COc1ccc2c(COC(=O)c3n[nH]c4ccccc34)cc(=O)oc2c1	CSN inh 38, Rev-erbA mod 59 | Rev-erbA confirm 34 | RORg DNA counter inactive
COc1ccc(OC)c(NC(=O)c2[nH]c(C)c(C(C)=O)c2C)c1	Rev-erbA mod 31 | Rev-erbA confirm 22
CC(=O)c1c(N2CCOCC2)nc2ccc(Cl)cc2c1-c1ccccc1	Rev-erbA mod 31 | Rev-erbA confirm 28
C=CCN1CC(COc2ccc(OC)cc2)OCCS1(=O)=O (centres undefined)	none (no result: TPT1 inh, CSN inh, HNF4A DNA FP)
O=c1[nH]cnc2c1C(c1ccccc1)c1c(nc[nH]c1=O)O2	none (no result: TPT1 inh)
COc1cc(/C=C2/SC(=S)N(CC(=O)O)C2=O)ccc1OC(=O)c1ccco1	Rev-erbA mod 25 | Rev-erbA confirm inactive
Fc1cnc(N2CCc3ccccc32)nc1N1CCc2ccccc21	Rev-erbA mod 57 | Rev-erbA confirm 137 | RORg DNA counter inactive
CCCC(=O)N(c1ccc(OCC)cc1)S(=O)(=O)c1ccc2c3c(cccc13)C(=O)N2C	Rev-erbA mod 43 | Rev-erbA confirm inactive
CCOC(=O)/C=C/c1cccc(OC)c1O	none (no result: TPT1 inh)
CCCCS(=O)(=O)N[C@@H](Cc1ccc(OCCCCC2CCNCC2)cc1)C(=O)O	none (no result: TPT1 inh, CSN inh, HNF4A DNA FP)
Brc1ccc(-c2csc(N3CCC(c4nn[nH]n4)CC3)n2)cc1	none (no result: TPT1 inh, CSN inh, HNF4A DNA FP)
COc1cc(C(=O)Nc2nc(-c3ccc(Cl)cc3)c(C)s2)ccc1OCC(=O)Nc1ccc(F)cc1	Rev-erbA mod 122 | Rev-erbA confirm 125 | RORg DNA counter inactive
CC(=O)OCC(=O)C1(O)CCC2C3CC(C)C4=CC(=O)C=CC4(C)C3C(O)CC21C (centres undefined)	none (no result: TPT1 inh)
Cc1cc(NS(=O)(=O)c2ccc(NC(=O)CSc3nnc(-c4cccnc4)n3-c3ccccc3)cc2)nc(C)n1	none (no result: TPT1 inh, CSN inh, HNF4A DNA FP)
COc1ccccc1NC(=O)c1oc2ccccc2c1NC(=O)c1ccco1	Rev-erbA mod 27 | Rev-erbA confirm inactive
CC(C)CC1C(=O)N2CCC[C@H]2C2(O)O[C@](NC(=O)C3C=C4c5cccc6[nH]c(Br)c(c56)C[C@H]4N(C)C3)(C(C)C)C(=O)N12 (some centres undefined)	none (no result: TPT1 inh, CSN inh, HNF4A DNA FP)
CN1CCCCC(NC(=O)COCc2ccccc2)C1=O (centres undefined)	none (no result: TPT1 inh, CSN inh, HNF4A DNA FP)
O=C(Nc1ccccc1C(F)(F)F)O[C@@H]1CC[C@@]23CCCN2C(=O)CCC[C@H]3C1	none (no result: TPT1 inh, CSN inh, HNF4A DNA FP)
COc1cc(NC(=O)c2cc(S(=O)(=O)N3CCCCC3)ccc2N2CCOCC2)cc(OC)c1	Rev-erbA mod 22 | Rev-erbA confirm inactive
CC[C@@H](CCCc1ccccc1OC)CCS(=O)(=O)C(C)(C)C	none (no result: TPT1 inh, CSN inh, HNF4A DNA FP)
O=c1[nH]c(-c2ccc3c(c2)OCO3)nc2c1sc(=S)n2-c1ccccc1	Rev-erbA mod 76.0 | Rev-erbA confirm inactive
c1ccc(CC(Nc2cccnc2)c2ccccc2)cc1 (centres undefined)	none (no result: TPT1 inh, CSN inh, HNF4A DNA FP)
COc1ccc(N=Cc2c(O)n(-c3cccc(C)n3)c(=O)c3ccccc23)c(OC)c1	Rev-erbA mod 53 | Rev-erbA confirm inactive
CC(=O)c1ccccc1NC(=O)c1cc(S(=O)(=O)N2CCOCC2)ccc1N1CCCC1	Rev-erbA mod 144 (no result: TPT1 inh) | Rev-erbA confirm 145 | RORg DNA counter inactive
O=C1NC(=O)/C(=C\c2ccsc2)N1	none
COc1ccc(C(=O)Nc2ccccc2C(=O)NC(Cc2ccc(O)cc2)C(=O)NNC(=O)c2ccccc2Cl)cc1 (centres undefined)	Rev-erbA mod 24.2 | Rev-erbA confirm 18.6
C#CCNC(=O)C[C@H]1C[C@@]2(C(=O)OC)C(=C[C@H](C(C)(C)C)O[C@@H]2C)N(Cc2ccc3c(c2)OCO3)C1=O	none (no result: TPT1 inh, CSN inh, HNF4A DNA FP)
CCOc1ccc(C(=O)Nc2sc3c(c2C(=O)OC)CC(C)(C)NC3(C)C)cc1	Rev-erbA mod 70 | Rev-erbA confirm inactive
Cc1c(C(=O)N2CCN(Cc3ccc4c(c3)OCO4)CC2)sc2ncnc(N3CCN(c4ccccc4F)CC3)c12	Rev-erbA mod 22.0 | Rev-erbA confirm 17.8
CCc1ccc(-c2nc(NC(=O)c3ccc(OCC(=O)Nc4ccc(F)cc4)c(OC)c3)sc2C)cc1	Rev-erbA mod 113 | Rev-erbA confirm 66 | RORg DNA counter inactive
O=C(Nc1nc2ccsc2c(=O)s1)c1ccc(Cl)cc1	Rev-erbA mod 110 | Rev-erbA confirm 44 | RORg DNA counter inactive
Cc1c(C)c2c(c(C)c1OC(=O)CCC(=O)OCCO)CCC(C)(CCCC(C)CCCC(C)CCCC(C)C)O2 (centres undefined)	none (no result: TPT1 inh, CSN inh, HNF4A DNA FP)
COc1ccnc(N2CCN(c3ccc(Cl)cc3)CC2)c1C#N	none
O=C1CCCC2=C1C1(CCCCC1)N=C(Nc1nc3ccccc3o1)N2	none
C=CCN(CC=C)C[C@@H]1CSCCS(=O)(=O)N1	none (no result: TPT1 inh, CSN inh, HNF4A DNA FP)
COc1ccc(C(=O)Nc2ccccc2C(=O)Nc2ccccc2)cc1	Rev-erbA mod 67.6 (no result: TPT1 inh) | Rev-erbA confirm 45.4 | RORg DNA counter inactive
COc1ccc(-c2nnc(SCC(=O)NN=Cc3c(O)ccc4ccccc34)n2-c2ccc(OC)cc2)cc1	none (no result: TPT1 inh, CSN inh, HNF4A DNA FP)
CCC(C)NC(=O)Cc1c(OC)ccc2cc(Br)ccc12 (centres undefined)	Rev-erbA mod 23 | Rev-erbA confirm 40 | RORg DNA counter inactive
CC(=Nc1ccccc1)C1=C(O)COC1=O	none
O=C1[C@H](c2ccccc2)[C@@H](c2ccncc2)N1c1ccncc1	none (no result: TPT1 inh, CSN inh, HNF4A DNA FP)
COc1ccc2c(c1)c(/C=N/Nc1ccc(C(=O)O)cc1)c(C)n2C	none
COCCSc1nnc(-c2cccnc2)n1Cc1ccccc1	none (no result: TPT1 inh, CSN inh, HNF4A DNA FP)
COc1cc(/C=C2\C(=O)NN(c3ccccc3)C2=O)ccc1OCC(N)=O	none (no result: CSN inh, HNF4A DNA FP)
O=c1oc2ccccc2n1CSc1nc2ccccc2s1	Rev-erbA mod 18 | Rev-erbA confirm 20
CCc1ccc(NC(=O)CSc2nnc(-c3n[nH]c4ccccc34)n2-c2ccccc2)cc1	Rev-erbA mod 34 | Rev-erbA confirm 38 | RORg DNA counter inactive
Cc1cc(-c2cccc([N+](=O)[O-])c2)nc2ccc3ccccc3c12	Rev-erbA mod 38 | Rev-erbA confirm 42 | RORg DNA counter inactive
Oc1ccccc1-c1nnc(-c2ccc(C(F)(F)F)cc2)o1	Rev-erbA mod 39 | Rev-erbA confirm 23
